This sample holds only a part of the variants without activity.
B1: tRNA (parent)
chain: GUUCCGUUGGCGUAAUGGUAACGCGUCUCCCUCCUAAGGAGAAGACUGCGGGUUCGAGUCCCGUACGGAACG

Variants of: B1
Test: yeast fitness relative to wild type (ratio to wild type); higher = fitter; tRNA-Arg(CCU), competitive growth, 37 C, YPD
Outline: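 Start and end populations of a pooled competition were compared by 100-nucleotide paired-end sequencing of gene amplicons. The Saccharomyces cerevisiae strains carried tRNA-Arg(CCU) gene variants at the native genomic locus, synthesised with a 3% per-site mutation rate at 69 sites, and competed in YPD at 37°C for 24 hours in six parallel replicates. Darwinian fitness relative to wild type was based on the change in genotype frequencies. Genotypes required ≥ 100 starting reads, and estimates < 0.5 were set to 0.5.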

Variant	yeast fitness
GUUCCGUUGGCGCAAGGGUAACGCGUGUCCCUCCUAAGGAGAAGACUGAGGGUUCGAGUACCGUACGGAACG [U13C U16G C27G C49A C60A]	≤ 0.5
GUUCCGUUGGCGCAAUGGUAACGCGUCCCCCUCCUAAGGAGAAGACUACGGGUUCGAGUCGCGUACGGCACG [U13C U28C G48A C61G A69C]	≤ 0.5
GUUCCGUUGGCGCAAUGGUAACGCGUCUCCCGCCUAAGCAGAAGACUGCGGCUUCGAGUCCCGUACGGAACG [U13C U32G G39C G52C]	≤ 0.5
GUUCCGUUGGCGGAAUGGUAACGCGUCUCCCUCCUAAGGAGAAGUCUGCGGGUUCGAGUCCCGUACGGAACG [U13G A45U]	0.964
GUUCCGUUGGCGCAAUGGUAACGCGAUUCCCUCCUAAGGAGAAGACUGCGGGUUCGAGUCCCGUACGGAACG [U13C U26A C27U]	0.593
GUUCCGUUGGCGCAAUGGUAACGCGUCCCCCUCCUAAGGAGAAGACCGCGGGUUAGAGUCCCGUACGGAACG [U13C U28C U47C C55A]	0.545
GUUCCGUUGGCGCAAUGGUAACGCGUCUCCCUCCUAAGGAGAAGACUGCGGGUUCCAGUCCCGUACGGAACG [U13C G56C]	0.549
GUUCCGUUGGCGCAAUGGUAACGCGUCUCCCUCCUAAGGAGAAGACUGCGGGUUCAAGUCCCGUACGGAACG [U13C G56A]	1.04
GUUCCGUUGGCGCAAUGGGGACGCGUCUCCUUCCUAAGGAGAAAACUGCGGGUUCGAGUCCCGUACGGAACG [U13C U19G A20G C31U G44A]	≤ 0.5
GUUCCGUUGGCGGAAUGGUUAUGAGUCUCCCUCCUAAGGAGAAGGCUGCGGGUUUGAGUCCCGUACGGAACG [U13G A20U C22U C24A A45G C55U]	≤ 0.5
GUUCCGUUGGCGCAAUGGAAACGCGUCUCCCUCCUAAGGAGAAGACUGCGCGUUUGAGUCCCGGACGGAACG [U13C U19A G51C C55U U64G]	0.633
GUUCCGUUGGCGGAAUGGUAACGCGUCUCCCUCCUAAGGAGUAAACUGAGGGUUCGAGUCCCGUACGGAACG [U13G A42U G44A C49A]	0.602
GUUCCGUUGGCGCAAUGGUAACGCGUCUCCCUCCUAAGGAGAAGACAGCGGGUUCGAGUCCUGUACGGAACG [U13C U47A C62U]	0.596
GUUCCGUUGGCGCAAUGGCAACGCGUCUCCCUCCUUAGGAGGAGACUGCGGAUUCGAGUACAGUACGGAACG [U13C U19C A36U A42G G52A C60A C62A]	≤ 0.5
GUUCCGUUGGCGCAAUGGUAACGCGUCUCCCUCCUAAGGAGAAGACUCCGGGUUCGCGUCCCGUACGGAACG [U13C G48C A57C]	≤ 0.5
GUUCCGUUGGCGCAAUGGUAACGCGUCUCCCUCCUAAGGAGAAGACUCCGGGUUCGGGUCCCGUACGGAACG [U13C G48C A57G]	≤ 0.5
GUUCCGUUGGCGCAAUGGUAACGCGUCUCCCUCCUAAGGAGAAGACUCCAGGUUCGAGUCCCGUACGGAACG [U13C G48C G50A]	≤ 0.5
GUUCCGUUGGCGGAAUGGUACCGCGUCUCCCUCCUAAGGAGAAGAUUGCAGGUUCGAGUCCCGAACGGUACG [U13G A21C C46U G50A U64A A69U]	≤ 0.5
GUUCCGUUGGCGGAAUGGUAACGCGUCUCCCUCCUAAGGAGAAGACUGCGGGUUCGUGUCCCGUACGGAACG [U13G A57U]	0.6

Variant	yeast fitness
GUUCCGUUGGCGGAAUGGUGACGCGUCACCCUCCUAAGGAGAAGACUGCGGGUUCGAGUCCCGUACGGAUCG [U13G A20G U28A A70U]	0.873
GUUCCGUUGGCGGAAUGGUAAUGCGUCUCCCUCCUAAGGAGAAGACUGCGGGUUCGAGUCCCGUACGGAUCG [U13G C22U A70U]	0.751
GUUCCGUUGGCGGAAUGGUAAUGCGUCUCCCUCCUAAGGAGAAGACUGCGGGUUCGAGUCCCGUACGGACCG [U13G C22U A70C]	0.748
GUUCCGUUGGCGGCAUGGUAACGCGUCUCCCUCCUAAGGCGUAGACUGCGGGUUCGAGUCCCGUACGGAACG [U13G A14C A40C A42U]	≤ 0.5
GUUCCGUUGGCGCAAUGGUAACGCGUCUCCCUCCUAAGGAGAAGACCGCGGGUUCGAGUCCGGUACGGAACG [U13C U47C C62G]	≤ 0.5
GUUCCGUUGGCGGAAUGGUCACGCGUCUCCCUCCUAAGGAGAAGACUGCGGGUUUGAGUCCCGUACGGUACG [U13G A20C C55U A69U]	0.565
GUUCCGUUGGCGCAACGGUAACGCGACUCCCUCCUAAGGAGAAGACUGCGGGUUCGAGUCCCGUACGGAACG [U13C U16C U26A]	0.637
GUUCCGUUGGCGCAAUGGUAACGCGUCUCCCUCCUAAGGAGAAGACUACGGGUUCGAGUCGCGUACGGCACG [U13C G48A C61G A69C]	0.594
GUUCCGUUGGCGCAAGGGUAACGCGUCUCCCUCCUAAGGAGAAGACUGCGGGUUCGAGUCCCGUACGGAUCG [U13C U16G A70U]	0.595
GUUCCGUUGGCGGAAUGGUAAGGCGUCUCUCUCCUGAGGUGAAGACUGCGGGUGCGAGUCCCGUACGGAACG [U13G C22G C30U A36G A40U U54G]	≤ 0.5
GUUCCGUUGGCGCAAUGGUAACGCGUCUCCCUCCUAAGGAGAAGACUGCGGGUUCGAGUCCCGUACGAAACG [U13C G68A]	0.785
GUUCCGUUGGCGCAAUGGUAACGCGCCUCCCUCCUAAGGAGAAGACUGCGGGUUCGAGUCCCGUCCGGAACG [U13C U26C A65C]	0.661
GUUCCGUUGGCGCAAGGGUAACGCCUCUCCCUCCUAAGGAGAAGACUGCGGGUUCGAGUCCCGUACGGAACG [U13C U16G G25C]	≤ 0.5
GUUCCGUUGGCGGAAUGGUAACGCGUCUCCCUCCUAAGGAGAAGACUGCGGGUUCGAGUCCCGUACGGCACG [U13G A69C]	0.951
GUUCCGUUGGCGGAAUGGUAUAGCAUCUCCCUCCUAAGGAGAAGACUGCGGUUUCGAGUCCCGUACGGAACG [U13G A21U C22A G25A G52U]	≤ 0.5
GUUCCGUUGGCGGAAUGGUAAUGCGUCUCCCUCCUAAGGAGAAAACUGCGGGUUCGAGUCCCGUACGGAACG [U13G C22U G44A]	0.641
GUUCCGUUGGCGGAAUGGUUACGCGUCUCCCUCCUAAGGAGAAGACUGCGGGUUCGAGACCCGUACGGAACG [U13G A20U U59A]	≤ 0.5
GUUCCGUUGGCGCAAUGGUAACGCGUCUCCCUCCUAAGGAGAAGACUGCCGGUUCGAGUCCCGUAUGGAACG [U13C G50C C66U]	≤ 0.5
GUUCCGUUGGCGCAAUGGUAACGCGUCUCCCUCCUAAGGAGAAGACUGCGGGUUCGAGUCCCAUACGGAACG [U13C G63A]	0.937

Source: the RNAGym collection of RNA variant scans (doi:10.1126/science.aae0568)
